Source: PMC5970965 (Prostaglandins & other lipid mediators, 2018)

Columns and labels:
[1] = rat liver microsomal metabolic stability; assay type: in vitro ADME; conditions: for half-life / microsomal CLint: both, rat, rat liver microsomes; for microsomal CLint: app (rat liver microsomes)
[2] = human liver microsomal metabolic stability; assay type: in vitro ADME; conditions: both, human liver microsomes
[3] = biological target: T1, fatty acid amide hydrolase (FAAH) (Homo sapiens, UniProt O00519); experiment: FAAH inhibition assay, substrate OMP; assay type: biochemical
T1 sequence (O00519 1-579): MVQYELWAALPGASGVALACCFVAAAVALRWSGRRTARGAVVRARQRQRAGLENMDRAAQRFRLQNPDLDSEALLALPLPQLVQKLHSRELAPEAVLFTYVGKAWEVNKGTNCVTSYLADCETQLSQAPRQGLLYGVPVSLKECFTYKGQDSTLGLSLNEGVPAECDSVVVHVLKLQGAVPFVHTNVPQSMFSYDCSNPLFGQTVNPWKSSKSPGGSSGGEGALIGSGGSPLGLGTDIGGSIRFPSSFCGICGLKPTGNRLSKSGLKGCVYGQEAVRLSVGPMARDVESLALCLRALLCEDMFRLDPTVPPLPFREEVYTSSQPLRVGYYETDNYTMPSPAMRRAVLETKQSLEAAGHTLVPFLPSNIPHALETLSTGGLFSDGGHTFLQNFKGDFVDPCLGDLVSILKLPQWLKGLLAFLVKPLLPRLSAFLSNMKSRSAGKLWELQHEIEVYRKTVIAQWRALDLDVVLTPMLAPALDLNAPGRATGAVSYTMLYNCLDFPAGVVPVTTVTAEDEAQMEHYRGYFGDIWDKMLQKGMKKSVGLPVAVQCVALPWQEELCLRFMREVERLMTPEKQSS
Procedure, shortened: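 FAAH activity was followed fluorimetrically (excitation 303 nm, emission 394 nm) at 37 °C using N-(6-methoxypyridin-3-yl)octanamide (OMP) at a final concentration of 50 μM. The reaction buffer was 0.1 M sodium phosphate, pH 8, containing 0.1 mg/mL BSA. Each experiment was run in triplicate, and values are given as average ± SD.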

[4] = cited from earlier work
[5] = biological target: T2, Human sEH (Homo sapiens, UniProt P34913); experiment: human sEH inhibition assay, fluorescent substrate CMNPC; assay type: biochemical
T2 sequence (P34913 1-555): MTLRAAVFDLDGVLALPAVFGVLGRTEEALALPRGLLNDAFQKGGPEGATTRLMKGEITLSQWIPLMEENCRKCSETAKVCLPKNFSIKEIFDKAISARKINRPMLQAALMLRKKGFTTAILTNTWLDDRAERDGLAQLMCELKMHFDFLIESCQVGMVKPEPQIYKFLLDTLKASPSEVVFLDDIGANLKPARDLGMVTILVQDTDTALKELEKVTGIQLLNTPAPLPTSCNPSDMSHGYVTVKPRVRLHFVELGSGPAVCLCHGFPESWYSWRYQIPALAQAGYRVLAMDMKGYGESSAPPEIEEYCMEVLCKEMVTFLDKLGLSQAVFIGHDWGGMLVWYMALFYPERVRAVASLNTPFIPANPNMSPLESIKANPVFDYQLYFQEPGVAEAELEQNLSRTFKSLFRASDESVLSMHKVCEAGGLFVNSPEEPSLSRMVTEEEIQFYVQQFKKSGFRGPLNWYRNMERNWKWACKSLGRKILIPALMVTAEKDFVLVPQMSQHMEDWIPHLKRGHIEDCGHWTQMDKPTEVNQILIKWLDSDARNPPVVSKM

[6] = biological target: T3, rat sEH enzyme (Rattus norvegicus, UniProt P80299); experiment: rat sEH inhibition assay; assay type: biochemical
T3 sequence (P80299 1-554): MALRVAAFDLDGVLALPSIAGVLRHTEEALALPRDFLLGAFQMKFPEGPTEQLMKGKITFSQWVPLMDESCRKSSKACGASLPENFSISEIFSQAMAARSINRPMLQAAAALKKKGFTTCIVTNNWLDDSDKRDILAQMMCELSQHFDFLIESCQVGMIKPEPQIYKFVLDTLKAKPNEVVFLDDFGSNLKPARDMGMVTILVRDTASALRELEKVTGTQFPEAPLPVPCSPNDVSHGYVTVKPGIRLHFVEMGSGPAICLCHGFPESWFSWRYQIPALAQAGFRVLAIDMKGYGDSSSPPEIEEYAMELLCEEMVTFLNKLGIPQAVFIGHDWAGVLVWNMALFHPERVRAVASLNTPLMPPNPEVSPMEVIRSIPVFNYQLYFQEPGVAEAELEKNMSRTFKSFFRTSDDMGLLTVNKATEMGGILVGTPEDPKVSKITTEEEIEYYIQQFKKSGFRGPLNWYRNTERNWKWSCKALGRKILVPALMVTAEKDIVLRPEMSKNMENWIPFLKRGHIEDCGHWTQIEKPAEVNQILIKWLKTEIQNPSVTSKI

[7] = apparent intrinsic clearance, CLint = k/P

CLint, app (rat liver microsomes) [1, 7]	Structure (SMILES)	half-life [1]	microsomal CLint [1, 7]	half-life [2]	microsomal CLint [2]	IC50 [3]	CLint, app (human liver microsomes), previously published value in parenthesis [4]	IC50 [5]	IC50 [6]
	Cc1ccc(S(=O)(=O)N2CCC(C(=O)Nc3ccc4cc(C(=O)O)ccc4c3)CC2)c(C)c1 [Compound 3, 6-(1-((2,4-dimethylphenyl)sulfonyl)piperidine-4-carboxamido)-2-naphthoic acid]	0.433 h	53.3 µL/min/mg	3.1 h	7.5 µL/min/mg	23 µM	6.3 µL/min/mg	0.085 µM	0.141 ± 0.02 µM
<23.1 µL/min/mg	[2H]c1c([2H])c(S(=O)(=O)N2CCC(C(=O)Nc3ccc4cc(C(=O)O)ccc4c3)CC2)c(C([2H])([2H])[2H])c([2H])c1C([2H])([2H])[2H] [Compound 3i, 6-(1-((2,4-bis(methyl-d3)phenyl-3,5,6-d3)sulfonyl)piperidine-4-carboxamido)-2-naphthoic acid]	> 1 h	~20 µL/min/mg	> 4 h	< 5.8 µL/min/mg	8.8 µM		0.106 µM	
